Laboratory results from publication PMC6282584 (Chemmedchem, 2018).

Legend:
PR [1] = target: T1, PR (Rattus norvegicus, UniProt Q63449); experiment: Termination of early pregnancy in rats; format: in vivo; conditions: p.o., n=6
T1 sequence (Q63449 1-923): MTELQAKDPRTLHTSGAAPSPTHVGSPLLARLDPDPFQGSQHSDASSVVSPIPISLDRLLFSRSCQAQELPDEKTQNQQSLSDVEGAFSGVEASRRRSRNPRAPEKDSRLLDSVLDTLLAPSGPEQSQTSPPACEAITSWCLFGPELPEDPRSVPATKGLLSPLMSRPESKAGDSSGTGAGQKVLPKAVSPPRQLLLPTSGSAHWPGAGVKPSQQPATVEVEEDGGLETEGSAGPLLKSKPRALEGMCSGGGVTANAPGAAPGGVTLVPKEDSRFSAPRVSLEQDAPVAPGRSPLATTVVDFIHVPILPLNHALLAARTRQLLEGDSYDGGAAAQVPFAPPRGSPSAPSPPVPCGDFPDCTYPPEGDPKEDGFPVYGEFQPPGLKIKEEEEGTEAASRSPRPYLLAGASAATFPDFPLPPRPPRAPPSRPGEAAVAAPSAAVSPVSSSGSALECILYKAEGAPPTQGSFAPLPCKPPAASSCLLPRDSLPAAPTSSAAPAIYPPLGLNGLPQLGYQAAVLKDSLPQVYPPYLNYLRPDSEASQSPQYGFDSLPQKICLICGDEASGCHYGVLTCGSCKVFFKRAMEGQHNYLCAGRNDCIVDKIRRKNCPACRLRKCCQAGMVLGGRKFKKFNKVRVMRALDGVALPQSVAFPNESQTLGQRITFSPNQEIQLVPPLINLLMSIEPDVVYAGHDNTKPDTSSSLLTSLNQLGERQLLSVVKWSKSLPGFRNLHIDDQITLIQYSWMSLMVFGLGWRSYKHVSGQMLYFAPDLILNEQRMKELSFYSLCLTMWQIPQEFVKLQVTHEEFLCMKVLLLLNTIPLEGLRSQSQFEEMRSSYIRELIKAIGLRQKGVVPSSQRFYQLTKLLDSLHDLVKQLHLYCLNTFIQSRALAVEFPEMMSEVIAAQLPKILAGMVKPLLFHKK
In short: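 Wistar rats (100–230 g) were randomized on Days 5–7 post-coitum (n=6 per group). They received test compound at several doses s.c. or p.o., or vehicle (benzyl benzoate/castor oil 1+4 v/v, or 85 mg polyoxyethylene-(50)-stearate in 100 mL 0.9 % NaCl). Autopsy was on Day 9. Full efficacy meant all animals lacked implantation sites or had only regressed or hemorrhagic sites.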

[2] = Determination of lonaprisan and its metabolites in human serum; format: in vivo; conditions: single oral 200 mg lonaprisan
In short: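 Serum was sampled from volunteers after a single oral dose of the parent steroid. Concentration–time profiles of the parent and three metabolites were measured by LC–MS/MS with external calibration against authentic reference compounds. PK parameters were then calculated. Each metabolite AUC(0–∞) was expressed as % of parent AUC and as a share of the summed AUC of drug-related compounds.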

PR [3] = target: T2, PR (Oryctolagus cuniculus, UniProt P06186); experiment: Endometrial transformation in rabbits; format: in vivo, rabbit; conditions: p.o., with progesterone, McPhail index 1 or 1.5
T2 sequence (P06186 1-930): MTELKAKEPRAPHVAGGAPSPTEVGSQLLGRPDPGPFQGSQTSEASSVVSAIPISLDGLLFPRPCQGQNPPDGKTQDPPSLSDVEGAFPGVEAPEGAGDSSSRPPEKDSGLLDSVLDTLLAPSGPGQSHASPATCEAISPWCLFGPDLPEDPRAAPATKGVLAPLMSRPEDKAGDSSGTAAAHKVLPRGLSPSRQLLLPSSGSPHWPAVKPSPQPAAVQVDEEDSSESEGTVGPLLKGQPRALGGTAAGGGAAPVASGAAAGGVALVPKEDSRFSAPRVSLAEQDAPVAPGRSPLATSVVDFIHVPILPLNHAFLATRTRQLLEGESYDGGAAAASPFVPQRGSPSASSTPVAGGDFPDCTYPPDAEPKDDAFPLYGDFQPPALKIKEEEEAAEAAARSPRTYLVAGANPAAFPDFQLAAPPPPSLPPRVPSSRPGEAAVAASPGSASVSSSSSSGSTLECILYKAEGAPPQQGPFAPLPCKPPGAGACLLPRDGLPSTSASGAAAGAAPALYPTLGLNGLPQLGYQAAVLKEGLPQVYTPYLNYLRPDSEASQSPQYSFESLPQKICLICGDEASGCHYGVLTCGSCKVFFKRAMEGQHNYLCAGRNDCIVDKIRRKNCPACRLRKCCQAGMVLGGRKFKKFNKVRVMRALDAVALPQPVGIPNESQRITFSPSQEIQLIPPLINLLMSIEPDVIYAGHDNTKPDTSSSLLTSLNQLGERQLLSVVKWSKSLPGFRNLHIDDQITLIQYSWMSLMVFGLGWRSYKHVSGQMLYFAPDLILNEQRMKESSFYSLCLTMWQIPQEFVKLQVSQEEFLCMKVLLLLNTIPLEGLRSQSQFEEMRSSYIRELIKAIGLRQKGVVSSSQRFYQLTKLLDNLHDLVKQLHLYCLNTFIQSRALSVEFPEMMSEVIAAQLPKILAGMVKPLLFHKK
In short: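 Juvenile New Zealand white rabbits (35–42 days old, 900–1300 g) were primed with 17β-estradiol, […] s.c., on Days 1–4. For the antagonist test, animals were randomized (n=4) on Days 7–10 to 0.2 mg kg−1 day−1 progesterone s.c. plus test compound p.o. Autopsy was on Day 11. Glandular differentiation was scored by light microscopy as McPhail index 1–4. Full efficacy meant every animal in the group scored 1 or 1.5.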

- Dose of full efficacy, termination of early pregnancy in rats (PR [1]): 0.5 mg/kg
- Relative contribution to sum of AUC of drug-related compounds [2]: 6%
- Dose of full efficacy, endometrial transformation in rabbits (PR [3]): 1.0 mg/kg
Structure (SMILES): CC(=O)c1ccc([C@H]2C[C@@]3(C)[C@@H](CC[C@@]3(O)C(F)(F)C(F)(F)F)[C@@H]3CCC4=CC(=O)CCC4=C32)cc1 [lonaprisan]
